A short description of series [1]: Cytotoxicity against human MT4 cells assessed as cell viability after 5 days by MTT assay. It counts as cell-based. In a few lines: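 Mock-infected MT-4 cells, from exponentially growing cultures pelleted and resuspended at 6 × 10^5 cells/ml, were run in triplicate wells alongside the infected series. Compound was added from 10× stocks at the start of the experiment. Viability was read by MTT after five days. CC50 is the concentration that lowers viability by 50%, taken as the median of two or three parallel assays.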

The nature of series [2]: Selectivity index, ratio of CC50 for human MT4 cells to EC50 for HIV1 3B infected in human MT4 cells. Format: toxicity, cell-based. Conditions: read-out: Ratio CC50/EC50. In a few lines:
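MT-4 cells at 6 × 10^5 cells/ml, in triplicate wells, infected with HIV-1 IIIB or mock-infected. Compounds added from 10× stocks at the start of infection. MTT viability read on day 5. SI = CC50 (mock-infected cells) / EC50 (IIIB). Median of two or three parallel assays.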

The test system of series [3] is Human immunodeficiency virus 2. As to the kind of experiment: Antiviral activity against HIV2 ROD infected in human MT4 cells assessed as inhibition of viral cytopathicity after 5 days by MTT assay. It counts as functional, organism-based. Conditions: Human immunodeficiency virus 2, ISOLATE ROD, MT4, 120 h. In a few lines: (§1)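 HIV-infected MT-4 cells were compared with mock-infected wells in triplicate. Exponentially growing cells were pelleted for 5 min at 1000 rpm and resuspended at 6 × 10^5 cells/ml. Compound was added at the start of infection from stocks at 10× final concentration. Viability was read by MTT five days post-infection. EC50 is the concentration giving 50% protection against virus-induced cytotoxicity, taken as the median of two or three parallel assays.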
(In general: Damage to the host cells serves as the signal in cytopathic effect assays.)

Series [4] addresses Human immunodeficiency virus type 1 reverse transcriptase (Human immunodeficiency virus 1, UniProt Q72547). As to the kind of experiment: Inhibition of wild-type HIV1 reverse transcriptase assessed as incorporation of biotin-labeled dUTP. In a few lines:
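HIV-1 RT enzyme assay with poly(A)·oligo(dT)15 as template-primer. Incorporation of digoxigenin- and biotin-labeled dUTP into DNA was read colorimetrically with the peroxidase substrate ABTS.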

Series [5] relates to Human immunodeficiency virus 1. The experiment in a line: Antiviral activity against HIV1 RES056 harboring reverse transcriptase K103N/Y181C mutant infected in human MT4 cells assessed as inhibition of viral cytopathicity after 5 days by MTT assay. It counts as functional, organism-based. Conditions: Human immunodeficiency virus 1, RES056, MT4, 120 h. In a few lines:
(§2)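 MT-4 cells pelleted 5 min at 1000 rpm, resuspended at 6 × 10^5 cells/ml and plated. Compounds added from 10× stocks at the start, in triplicate wells, to HIV-infected and mock-infected cells in parallel. Viability read by MTT 5 days after infection. EC50 is 50% protection from virus-induced cytotoxicity. CC50 is 50% loss of viability in mock-infected cells. SI = CC50/EC50. Median of two or three parallel assays.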

The subject of series [6] is Human immunodeficiency virus 1. The experiment in a line: Antiviral activity against wild-type HIV1 3B infected in human MT4 cells assessed as inhibition of viral cytopathicity after 5 days by MTT assay. It counts as functional, organism-based. Conditions: Human immunodeficiency virus 1, 3B, MT4, 120 h. A digest of the protocol:
as §1

The subject of series [7] is Human immunodeficiency virus 1. The experiment in a line: Fold resistance, ratio of EC50 for HIV1 RES056 expressing K103N/Y181C mutant infected in human MT4 cells to EC50 for wild-type HIV1 3B infected in human MT4 cells. Format: functional. A digest of the protocol:
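MTT protection assay in MT-4 cells run in parallel against the K103N/Y181C double mutant (RES056) and wild-type IIIB. Viability read 5 days after infection. Fold resistance = EC50 against the mutant divided by EC50 against IIIB. Median of two or three parallel assays.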

Series [8] is described as follows: Selectivity index, ratio of CC50 for human MT4 cells to EC50 for HIV1 RES056 harboring reverse transcriptase K103N/Y181C mutant infected in human MT4 cells. Format: toxicity, cell-based. The settings on record: read-out: Ratio CC50/EC50. A digest of the protocol: as §2

The structures appear in SMILES notation.

The CC50 is the concentration giving 50% cytotoxicity. As a reminder, the EC50 is the concentration needed to bring the measured effect to its halfway point. The term IC50 denotes the concentration at which inhibition is half-maximal. For the compound `Cc1cc(C#N)cc(C)c1Oc1ccc([N+](=O)[O-])c(NC2CCN(Cc3ccc(S(C)(=O)=O)cc3)CC2)c1`, in series [1], the CC50 at 120 h was > 234 µM. Besides, the selectivity ratio in series [2] is > 10800. Besides, the EC50 in series [3] is > 234 µM; in series [5], > 234 µM; in series [6], 0.022 µM. Besides, the IC50 in series [4] came to 0.36 µM. Moreover, in series [7], the “Ratio EC50” value is reported as >10770.

Regarding `Cc1cc(C)c(Oc2ccc([N+](=O)[O-])c(NC3CCN(Cc4ccc([N+](=O)[O-])cc4)CC3)c2)c(C)c1`, the selectivity ratio in series [8] was < 1; in series [2], 70. The CC50 at 120 h in series [1] stood at 147 µM. Moreover, the figures for the EC50 in series [3], in series [5] and in series [6] were > 147 µM, > 147 µM and 2.1 µM, respectively. In series [7], the “Ratio EC50” value is given as >70.

For `Cc1cc(C#N)cc(C)c1Oc1ccc([N+](=O)[O-])c(NC2CCN(Cc3ccncc3)CC2)c1`, the selectivity ratio in series [8] was < 1; in series [2], 336. In series [1], the CC50 at 120 h is 19 µM. The EC50 was > 19 µM in series [3], > 19 µM in series [5] and 0.056 µM in series [6]. Also, in series [7], the “Ratio EC50” value was >336.

On to `Cc1cc(C)c(Oc2ccc([N+](=O)[O-])c(NC3CCN(Cc4ccc(S(N)(=O)=O)cc4)CC3)c2)c(C)c1`, for which the selectivity ratio in series [8] is < 1; in series [2] it was 615. In addition, the cytotoxic concentration (CC50) at 120 h in series [1] amounted to 22 µM. The values for the EC50 in series [3], in series [5] and in series [6] were > 22 µM, > 22 µM and 0.036 µM, respectively. In addition, in series [7], the “Ratio EC50” value is listed as >615.

`Cc1cc(C#N)cc(C)c1Oc1ccc([N+](=O)[O-])c(NC2CCN(Cc3ccc(S(N)(=O)=O)cc3)CC2)c1`: the values for the selectivity ratio in series [8] and in series [2] were < 1 and 782, respectively. The CC50 at 120 h in series [1] came to 23 µM. Also, the EC50 is > 23 µM in series [3], > 23 µM in series [5] and 0.029 µM in series [6]. The “Ratio EC50” value in series [7] was >782.

As for `Cc1cc(C#N)cc(C)c1Oc1ccc([N+](=O)[O-])c(NC2CCN(Cc3ccccc3)CC2)c1`, the selectivity ratio in series [8] is < 1; in series [2], 4.4. In series [1], the CC50 at 120 h was 2.8 µM. In addition, the EC50 in series [3] is > 2.8 µM; in series [5], > 2.8 µM; in series [6], 0.63 µM. Further, the “Ratio EC50” value in series [7] is >4.4.

With `Cc1cc(C)c(Oc2ccc([N+](=O)[O-])c(NC3CCN(Cc4ccc(S(C)(=O)=O)cc4)CC3)c2)c(C)c1`, the selectivity ratio is < 1 in series [8] and 5900 in series [2]. For the same compound, the CC50 at 120 h in series [1] was 158 µM. Also, the EC50 is > 158 µM in series [3], > 158 µM in series [5] and 0.027 µM in series [6]. In addition, the “Ratio EC50” value in series [7] was >5895.

`Cc1cc(C#N)cc(C)c1Oc1ccc([N+](=O)[O-])c(NC2CCN(Cc3ccc(C(N)=O)cc3)CC2)c1`: the values for the selectivity ratio in series [8] and in series [2] were < 1 and 430, respectively. Moreover, in series [1], the CC50 at 120 h came to 27 µM. Also, the EC50 was > 27 µM in series [3], > 27 µM in series [5] and 0.062 µM in series [6]. Moreover, the “Ratio EC50” value in series [7] is >430.

Regarding `Cc1cc(C)c(Oc2ccc([N+](=O)[O-])c(NC3CCN(Cc4ccccc4)CC3)c2)c(C)c1`, the selectivity ratio in series [8] is < 1; in series [2] it was 37. Moreover, in series [1], the CC50 at 120 h was 25 µM. Moreover, the figures for the EC50 in series [3], in series [5] and in series [6] were > 25 µM, > 25 µM and 0.66 µM, respectively. Moreover, the “Ratio EC50” value in series [7] is >37.

`Cc1cc(C#N)cc(C)c1Oc1ccc([N+](=O)[O-])c(NC2CCN(Cc3ccc([N+](=O)[O-])cc3)CC2)c1`: the selectivity ratio was < 1 in series [8] and 269 in series [2]. In addition, in series [1], the CC50 at 120 h turned out to be 182 µM. The EC50 in series [3] is > 182 µM; in series [5], > 182 µM; in series [6], 0.67 µM. Besides, in series [7], the “Ratio EC50” value is reported as >269.

Consider `Cc1cc(C#N)cc(C)c1Oc1ccc([N+](=O)[O-])c(NC2CCN(Cc3ccc(C(=O)O)cc3)CC2)c1`, for which the figures for the selectivity ratio in series [8] and in series [2] were < 1 and 159, respectively. Further, the CC50 at 120 h in series [1] was 30 µM. In addition, the EC50 in series [3] is > 30 µM; in series [5], > 30 µM; in series [6], 0.19 µM. Further, in series [7], the “Ratio EC50” value is reported as >159.

For the compound `Cc1cc(C#N)cc(C)c1Oc1ccc(N)c(NC2CCN(Cc3ccc(S(N)(=O)=O)cc3)CC2)c1.Cl`, the selectivity ratio in series [8] was determined as 4.4; in series [2] it was 505. The CC50 at 120 h in series [1] is 22 µM. Besides, the EC50 in series [3] was > 22 µM; in series [5], 4.8 µM; in series [6], 0.043 µM. Besides, in series [7], the “Ratio EC50” value came to 114.

As for `Cc1cc(C)c(Oc2ccc([N+](=O)[O-])c(NC3CCN(Cc4ccncc4)CC3)c2)c(C)c1`, the selectivity ratio in series [8] is < 1; in series [2], 258. Besides, in series [1], the CC50 at 120 h is 21 µM. Moreover, the EC50 was > 21 µM in series [3], > 21 µM in series [5] and 0.082 µM in series [6]. The “Ratio EC50” value in series [7] is reported as >258.

As for `Cc1cc(C)c(Oc2ccc([N+](=O)[O-])c(NC3CCN(Cc4ccc(C(N)=O)cc4)CC3)c2)c(C)c1`, the selectivity ratio is < 1 in series [8] and 457 in series [2]. For the same compound, the half-maximal cytotoxic concentration (CC50) at 120 h in series [1] came out at 27 µM. Moreover, the EC50 in series [3] was > 27 µM; in series [5], > 27 µM; in series [6] it was 0.059 µM. Moreover, the “Ratio EC50” value in series [7] is on record as >457.

The record behind these values is ChEMBL document CHEMBL3098104, “Design, synthesis and preliminary SAR studies of novel N-arylmethyl substituted piperidine-linked aniline derivatives as potent HIV-1 NNRTIs” (Bioorg Med Chem, 2014).
